Results taken from ChEMBL document CHEMBL1125219, “A selective, reversible, competitive inhibitor of monoamine oxidase A containing no nitrogen, with negligible potentiation of tyramine-induced blood pressure rise” (J Med Chem, 1991).

Tests used:
[1] = molecular target: T1, Amine oxidase [flavin-containing] A (Rattus norvegicus, UniProt P21396); experiment: The compound was tested ex vivo for inhibition of Monoamine Oxidase A in rat brain; type: functional, tissue-based
T1 sequence (P21396 whole entry): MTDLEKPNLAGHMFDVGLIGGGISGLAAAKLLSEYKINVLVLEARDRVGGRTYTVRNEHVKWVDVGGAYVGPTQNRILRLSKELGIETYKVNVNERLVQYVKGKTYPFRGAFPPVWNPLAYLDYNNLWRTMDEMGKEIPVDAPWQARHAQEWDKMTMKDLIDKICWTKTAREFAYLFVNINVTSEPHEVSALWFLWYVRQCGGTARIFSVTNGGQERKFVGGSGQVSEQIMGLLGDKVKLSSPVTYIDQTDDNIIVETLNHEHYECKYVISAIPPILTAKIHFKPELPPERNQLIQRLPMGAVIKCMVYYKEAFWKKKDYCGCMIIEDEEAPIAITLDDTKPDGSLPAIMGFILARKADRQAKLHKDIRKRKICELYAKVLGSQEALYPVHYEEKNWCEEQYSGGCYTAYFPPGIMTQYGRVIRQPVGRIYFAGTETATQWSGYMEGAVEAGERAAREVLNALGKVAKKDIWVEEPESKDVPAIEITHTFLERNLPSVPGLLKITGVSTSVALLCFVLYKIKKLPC

[2] = molecular target: T1, Amine oxidase [flavin-containing] A; experiment: The compound was tested in vitro for inhibition of Monoamine Oxidase A from rat brain
Method in brief: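 Double-label radiometric assay on washed rat brain mitochondria with the test agent in vitro. Substrates were at about twice Km, and each activity was independent of the other.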

[3] = molecular target: T1, Amine oxidase [flavin-containing] A; experiment: In vitro binding affinity towards Monoamine Oxidase A in rat
[4] = molecular target: T2, Amine oxidase [flavin-containing] A (Homo sapiens, UniProt P21397); experiment: In vitro binding affinity towards Monoamine Oxidase A in human
T2 sequence (P21397 whole entry): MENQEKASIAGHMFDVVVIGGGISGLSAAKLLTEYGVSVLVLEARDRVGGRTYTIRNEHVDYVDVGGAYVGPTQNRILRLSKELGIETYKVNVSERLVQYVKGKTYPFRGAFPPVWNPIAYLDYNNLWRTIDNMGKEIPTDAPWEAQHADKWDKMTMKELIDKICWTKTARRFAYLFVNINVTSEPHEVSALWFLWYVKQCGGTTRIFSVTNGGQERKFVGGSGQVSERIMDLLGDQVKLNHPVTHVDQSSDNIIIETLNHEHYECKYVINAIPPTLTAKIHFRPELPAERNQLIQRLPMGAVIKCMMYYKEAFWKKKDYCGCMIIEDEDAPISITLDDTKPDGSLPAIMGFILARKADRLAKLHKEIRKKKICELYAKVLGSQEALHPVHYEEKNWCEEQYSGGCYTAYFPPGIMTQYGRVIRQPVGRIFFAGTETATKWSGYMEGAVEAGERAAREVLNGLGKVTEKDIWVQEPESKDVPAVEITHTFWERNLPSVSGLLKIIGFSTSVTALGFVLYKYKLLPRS

[5] = molecular target: T1, Amine oxidase [flavin-containing] A; experiment: In vivo effective dose against Monoamine Oxidase A in rat brain; type: functional, organism-based
[6] = molecular target: T1, Amine oxidase [flavin-containing] A; experiment: The compound was tested ex vivo for percentage inhibition of Monoamine Oxidase A in rat brain at 20 mg/Kg; type: functional, tissue-based
[7] = molecular target: T1, Amine oxidase [flavin-containing] A; experiment: The compound was tested ex vivo for percentage inhibition of Monoamine Oxidase A in rat brain at 30 mg/kg; type: functional, organism-based; parameters: dose 30 mg/kg
[8] = molecular target: T1, Amine oxidase [flavin-containing] A; experiment: The compound was tested ex vivo for percentage inhibition of Monoamine Oxidase A in rat brain at 20 mg/kg; NS=No significant inhibition; type: functional, organism-based; parameters: dose 20 mg/kg

Row | ED50 [1] [mg/kg] | IC50 [2] [nM] | further results | SMILES
1 | 30 | 400 |  | CC(O)c1cccc2c1S(=O)(=O)c1ccccc1O2 (configuration not stated)
2 | 20 | 1200 |  | O=S1(=O)c2ccccc2Oc2cccc(C(O)CO)c21 (configuration not stated)
3 | 20 | 35 | Ki [3]: 10 nM; Ki [4]: 10 nM; ED50 [5]: 8 mg/kg | CCc1cccc2c1S(=O)(=O)c1ccccc1O2
4 |  | 20 | inhibition at 20 mg/kg [6]: 55% | O=S1(=O)c2ccccc2Oc2cccc(CCO)c21
5 | 20 | 40 |  | C=Cc1cccc2c1S(=O)(=O)c1ccccc1O2
6 |  | 2000 | inhibition at 30 mg/kg [7]: 70% | CC(=O)c1cccc2c1S(=O)(=O)c1ccccc1O2
7 |  | 30000 | Inhibition [8]: Not Active | O=C(O)Cc1cccc2c1S(=O)(=O)c1ccccc1O2
